Published values collected from several papers.
Protocols differ between the studies behind these lines.
Target: Tyrosine-protein kinase Srms (SRMS, Homo sapiens, UniProt Q9H3Y6)

`O=C1Nc2ccc(Cl)cc2C1=Cc1cc(Cl)c(O)c(Cl)c1` has a remaining signal of 86.3% (cell-free assay; 0.5 µM).
`O=C(Nc1cnn(-c2csc(C(=O)NC3COC3)c2)c1)Nc1c(F)cccc1Cl` gave a remaining activity of 105% (enzyme activity; inhibitor; 5 µM).
`C[C@H](c1ccnc(Nc2nc3ccc(-c4cc(N(C)C)ncn4)cc3[nH]2)c1)N1CCN(C(=O)CC(F)(F)F)CC1` gave a remaining binding of 97% (cell-free assay; competition with immobilised ligand; 0.1 µM).
`Cc1ccc(C(=O)NCc2ccsc2)cc1C#Cc1cn(C(C)C)c2ncnc(N)c12` gave an activity vs control of 31% (enzyme activity; inhibitor; 1 µM).
`CNCc1ccccc1-c1csc([C@H](C)Nc2nc(C)nc3cc(OC)c(OC)cc23)c1` gave a remaining binding of 88% (cell-free assay; competition with immobilised ligand; 1 µM).
For `CC(C)(O)[C@H]1CC[C@H](Nc2ccc3ncc(-c4cccc(C(F)(F)F)c4)n3n2)CC1`, the remaining activity was 96.5% (enzyme activity; inhibitor; 1 µM).
The remaining binding of `O=C(NC[C@@H]1[C@H]2CN(C(=O)OCc3cc(C(F)(F)F)cc(C(F)(F)F)c3)C[C@@H]12)c1ccc2[nH]nnc2c1` is reported as 83% (cell-free assay; competition with immobilised ligand; 1 µM).
For `O=C1NC(=O)c2cc(Nc3ccc(F)cc3)c(Nc3ccc(F)cc3)cc21`, the remaining signal was 95.5% (cell-free assay; 0.5 µM).
`Cc1cc(-n2nc(Cc3cc(F)cc(C(F)(F)F)c3)nc2C)ccc1C(N)=O` gave a remaining binding of 98% (cell-free assay; competition with immobilised ligand; 1 µM).
For `Cc1sc(C(=O)NC2COC2)cc1-n1cc(NC(=O)Nc2c(F)cccc2Cl)cn1`, the remaining activity was 104% (enzyme activity; inhibitor; 10 µM).
For `COc1cc2ncnc(Nc3ccc(Oc4ccccc4)cc3C)c2cc1OC`, the inhibition was 84% (enzyme activity; inhibitor; 1 µM).
With `CNC(=O)c1cc2c(Oc3ccc(NC(=O)C4(C(=O)Nc5ccc(F)cc5)CC4)cc3)ccnc2cc1OC` the inhibition was 97% (enzyme activity; inhibitor; radiometric; 1 µM).
`CC(C)(C)c1nc2c(s1)c1nc(N)ncc1c1ccc(NS(=O)(=O)c3c(F)cccc3F)c(F)c12` has a remaining activity of 70% (enzyme activity; inhibitor; radiometric; 1 µM).
